High-throughput results (PubChem)
Hits are enriched below; roughly 4.6% of the tested compounds scored in any of these assays.
OX1R antag-1 – blocks the human orexin 1 receptor; O43613; CHO/OX1R cells, Fluo-8 calcium fluorescence, orexin A; inhibition, % at 5 µM; 0.43% of 330,000 active;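 active means inhibition above its plate's threshold, mean inhibition of all tested compounds on the plate plus 3 SD, cut at about 37% in these data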;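 further: 0% = orexin A challenge wells and 100% = SB-334867-A antagonist wells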
Target sequence (O43613 whole entry, looked up): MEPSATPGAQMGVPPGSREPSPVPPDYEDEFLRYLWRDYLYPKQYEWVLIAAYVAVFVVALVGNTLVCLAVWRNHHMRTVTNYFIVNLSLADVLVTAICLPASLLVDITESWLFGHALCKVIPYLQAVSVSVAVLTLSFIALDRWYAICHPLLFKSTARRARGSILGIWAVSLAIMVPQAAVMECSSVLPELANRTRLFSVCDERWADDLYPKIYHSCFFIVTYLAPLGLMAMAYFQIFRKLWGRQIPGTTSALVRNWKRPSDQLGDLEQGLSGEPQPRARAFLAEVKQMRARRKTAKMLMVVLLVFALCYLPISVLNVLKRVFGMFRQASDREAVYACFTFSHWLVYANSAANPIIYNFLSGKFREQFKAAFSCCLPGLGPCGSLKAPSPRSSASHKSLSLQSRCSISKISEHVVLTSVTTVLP
TAAR1 agonist – agonists of human TAAR1. Q96RJ0. activation, % at 3 µM. CHO RD-HGA16 TAAR1, Fluo-8 calcium fluorescence; vehicle wells 0%, saturating PEA agonist 100%. 0.99% of 360,000 active;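 active means activation above the mean activation of all test compounds in the run plus 3 SD, cut at about 38% in these data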
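Signal – calcium-sensitive Fluo-8 signal, excitation 470-495, emission 515-575 nm · System – RD-HGA16 (CHO) cells co-expressing Gα16 and hTAAR1 · Incubation – 17-24 h seeding, 75 min 37 °C dye, 30 min RT · Compound dosing – 3 µM single concentration · Repeats – no replicates (n 1)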
OX1R antag-2 – antagonists of human orexin 1 receptor (OX1R); O43613; OX1R-expressing cells, FRET antagonist read-out; inhibition, % at 6.6 µM; 1.8% of 330,000 active; in the data active means inhibition mostly above about 38%, no sharp cut-off; inactive means mostly below about 40%;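 further: 0% = agonist challenge alone and 100% = reference antagonist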
CHO parental Ca – counter-screen for OX1R antagonists: effect in parental CHO cells; parental CHO-K1, ATP-induced calcium, Fluo-8 fluorescence; inhibition, % at 5.6 µM; 0.63% of 330,000 active; AID 463079;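 active means inhibition above that plate's mean sample inhibition plus 3 SD, cut at about 26% in these data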;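 further: 0% = ATP-challenged DMSO wells and 100% = DMSO wells without ATP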
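Material – parental CHO cells · Reagent – ATP stimulus · Compound – single nominal dose of 5.6 µM per compound · Detection – Fluo-8 fluorescence · Read-out basis – percent inhibition of calcium signal · Controls – ATP-challenged DMSO wells low, unchallenged DMSO wells high · Repeats – no replicates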
GPR7 antag – antagonists of human GPR7 (neuropeptides B/W receptor 1). P48145. inhibition, % at 4.4 µM. GPR7-expressing cells, fluorescence antagonist assay. 1.1% of 290,000 active; in the data active means inhibition above about 16%, passing the limit was not always enough;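 further: cells stimulated with the agonist NPW; 0% = agonist with vehicle and 100% = vehicle without agonist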
TAAR1 antag – antagonists of human TAAR1 | 1.5% of 360,000 active | CHO RD-HGA16 TAAR1, Fluo-8 calcium fluorescence, antagonist | Q96RJ0 | AID 624466 | inhibition, % at 3 µM;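 active means inhibition above a per-plate cutoff, the mean inhibition of test compounds on that plate plus 3 SD, cut at about 49% in these data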;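 further: 0% = DMSO plus EC80 beta-PEA response and 100% = DMSO alone without agonist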
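System: RD-HGA16 CHO cells with stable hTAAR1 and Gα16 | Probe or stimulus: EC80 β-phenethylamine stimulus | Dosing: 3 µM, single point | Times: Dye loading 75 min at 37 °C, then 30 min room temperature | Measured by: Fluo-8 calcium-sensitive fluorescence | Read-out basis: % inhibition of agonist calcium response | Replicates: n of 1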
An asterisk follows results filed as active; x = not tested or not shown.

SMILES | OX1R antag-1 | TAAR1 agonist | OX1R antag-2 | CHO parental Ca | GPR7 antag | TAAR1 antag
COc1ccccc1OCC(=O)Nc1cccc(-c2nnc(-c3ccco3)o2)c1 | -18.3 | 19.8 | 45.7* | -14.5 | 4.7 | 41.7
O=C(O)Cc1ccc(NC(=O)COc2ccc3ccccc3c2)cc1 | 4.6 | 2.7 | -0.8 | -6.3 | -10.2 | -1.2
O=C1[C@@H](Oc2ccccc2)[C@@H](c2cnc3ccccc3c2)N1c1ccccc1 | 16.7 | -0.7 | 40.7* | -10.2 | x | 10.7
C=CCNc1nc(-c2ccc(O)c(C(N)=O)c2)cs1 | -8.8 | 3.0 | 27.6 | 1.3 | 2.6 | -26.8
O=NN(C(=O)NC1CCC(C(=O)O)CC1)C1CCC(C(=O)O)CC1 (stereo not drawn) | x | 1.9 | x | x | x | -14.1
Cc1cc(NC(=O)Cc2ccccc2)c2ccccc2n1 | 35.4 | 7.3 | 48.4 | 32.8* | -0.6 | 4.4
COc1ccc(N2CCN(C(=O)Cc3csc(NC(=O)Nc4ccccc4OC)n3)CC2)cc1 | -27.0 | 12.1 | 3.7 | -17.0 | x | 49.5*
COCCCn1c(SCC(=O)Nc2oc(C)c3c(C)n[nH]c(=O)c23)nc2ccccc2c1=O | -34.8 | -0.2 | 41.1 | -24.2 | x | -7.7
COc1cccc(C=C(C(C)=O)C(=O)c2ccccc2)c1 | x | -1.5 | x | x | x | -8.3
Cc1cc(C(=O)Nc2ccc3c(c2)CCC3)ccc1[N+](=O)[O-] | 13.0 | -3.1 | 45.3* | -22.3 | x | -22.9
COc1cccc(NC(=O)CSc2nc3ccccc3n2C)c1 | -19.2 | 3.5 | 57.4* | -18.1 | 6.2 | 6.4
Cc1cc(C)cc(N(CC(=O)Nc2ccccc2)C2=NC3CS(=O)(=O)CC3S2)c1 (stereo not drawn) | 5.2 | 7.1 | 60.5* | -11.7 | -2.7 | -7.0
O=C(NN=Cc1cc(Cl)ccc1[N+](=O)[O-])c1cccc2ccccc12 | x | -1.4 | x | x | x | 11.2
Cc1ccc(F)cc1CNC(=O)c1cc(COc2ccc3ncccc3c2)on1 | 36.5 | 22.8 | 36.9 | 32.2* | -7.3 | 41.1
Cc1ccc(N2CCN(C(=O)c3cc(C(=O)c4ccccc4C)c[nH]3)CC2)c(C)c1 | -51.8 | 14.0 | 9.8 | -23.4 | -12.2 | -19.9
O=C(COc1ccc2c3c(c(=O)oc2c1)CCCC3)NCc1ccccn1 | -25.8 | 0.7 | 6.8 | -24.7 | -12.2 | -20.4
Cc1csc(C(=O)NN)c1N(C)C | -31.6 | 6.0 | 15.6 | -15.1 | -5.6 | -19.4
O=S(=O)(c1cccc(COc2c(Cl)cccc2Cl)c1)N1CCOCC1 | -11.5 | -0.4 | 24.7 | -21.5 | x | -24.4
O=C(c1ccc([N+](=O)[O-])cc1[N+](=O)[O-])N1CCN(C(=O)C2CCCO2)CC1 (stereo not drawn) | -6.3 | 5.6 | 33.5* | -4.0 | x | 7.9
CCOC(=O)c1cc(NC(=O)NC2CCCCC2)c(C)nc1C | -25.2 | -1.1 | 20.7 | -17.9 | -13.6 | -3.7
CSc1ccc(/C=C(\C#N)C(=O)NC2CCCCC2C)cc1 (stereo not drawn) | -30.5 | 5.7 | 25.0 | -28.7 | 0.6 | -20.5
O=c1ccc(-c2ccc(S(=O)(=O)Nc3cccc(Br)c3)o2)n[nH]1 | -8.6 | 0.2 | 19.5 | -5.8 | -14.3 | -17.2
CSc1nccc(-c2nn(-c3ccc(C)cc3)ccc2=O)n1 | -10.6 | 6.3 | 31.9 | -3.9 | 10.2 | 1.8
COc1ccc(/C=N/NC(=O)c2cccc(C(=O)N/N=C/c3ccc(OC)c(OC)c3)n2)cc1OC | x | 3.5 | x | x | -19.7 | 5.6
O=C(NC(=O)c1ccccc1O)c1ccc(C(F)(F)F)cc1 | 8.6 | 11.7 | 23.8 | 6.3 | 8.9 | -7.3
COc1ccc(CCNC(=O)COc2ccc(S(=O)(=O)N3CCOCC3)cc2)cc1OC | 14.7 | 0.6 | 48.8* | -6.8 | -10.1 | 16.6
COc1ccc(-c2nc3ccc(C)cn3c2NCc2ccc3c(c2)OCO3)cc1 | -42.9 | 5.9 | 26.6 | -21.0 | 1.3 | 31.9
O=S(=O)(c1ccccc1)C1Cc2ccccc2C1Cl (stereo not drawn) | 1.3 | -1.8 | 17.0 | 12.7 | x | -23.9
CC(=O)Nc1cccc(NC(=O)c2cc(-c3ccccn3)nc3ccc(Cl)cc23)c1 | -16.7 | 9.2 | 10.8 | -18.5 | -8.0 | 65.1*
Cc1ccc(CN2CCC(n3nccc3NC(=O)CCOc3ccccc3)CC2)cc1C | -15.8 | 6.5 | -0.1 | -21.5 | -1.8 | -8.7
